Assay results reported in ChEMBL document CHEMBL5154895, “Mechanistic Studies and In Vivo Efficacy of an Oxadiazole-Containing Antibiotic” (J Med Chem, 2022).
≈ marks a conversion by molar mass, not a printed value. Calls of active or inactive are those of the source. The rule behind the calls is not given here.

Assays:
Staphylococcus aureus [1] = assay: Antibacterial activity against Staphylococcus aureus ATCC 25923 assessed as inhibition of bacterial growth incubated for 18 to 20 hrs by broth microdilution method; format: functional; details: time 18-20 hrs
Method in brief: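 Broth microdilution per CLSI. Inoculum at 0.5 McFarland, diluted in cation-adjusted Mueller Hinton broth to about 5 × 10^5 CFU/mL. Serial compound dilutions incubated aerobically at 37° C for 18–20 hours. MIC taken as the lowest concentration completely inhibiting visible growth.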

Staphylococcus aureus [2] = assay: Upregulation of siderophore biosynthesis protein SbnC expression in Staphylococcus aureus measured after 2 hrs by LC-MS/MS analysis; format: functional
Method in brief: (§1)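 S. aureus ATCC 25923 at OD600 0.6 exposed to compound or DMSO control for 2 h at 37°C, normalized to OD600 1.1 and PBS-washed. Cells were pressure-cycling lysed in 100 mM ammonium bicarbonate, and 50 μg protein was acetone-precipitated, reduced and alkylated, then Trypsin/Lys-C digested and C18-desalted. About 1 μg peptides went to LC-MS/MS. Label-free quantitation kept proteins present in all 3 samples, filtered at p <0.05.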

Staphylococcus aureus [3] = assay: Downregulation of MtaB protein expression in Staphylococcus aureus assessed as log2 of fold change in protein level measured after 2 hrs by LC-MS/MS analysis relative to control; format: functional
Method in brief: (§2)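 S. aureus ATCC 25923 at OD600 0.6 was treated with compound or DMSO for 2 h at 37 °C, normalised to OD600 1.1, and washed in PBS. Cells were pressure-lysed in 100 mM ammonium bicarbonate, then acetone-precipitated, reduced with DTT, alkylated with iodoacetamide, and digested with trypsin/Lys-C. Peptides were desalted and run on LC-MS/MS. Label-free quantitation used proteins present in all 3 samples, filtered at p<0.05 against DMSO.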

Staphylococcus aureus [4] = assay: Downregulation of multifunctional 2,3-cyclic-nucleotide 2-phosphodiesterase/5-nucleotidase/3-nucleotidase protein expression in Staphylococcus aureus measured after 2 hrs by LC-MS/MS analysis; format: functional; method in brief: as §1
Staphylococcus aureus [5] = assay: Downregulation of DapE protein expression in Staphylococcus aureus assessed as log2 of fold change in protein level measured after 2 hrs by LC-MS/MS analysis relative to control; format: functional; method in brief: as §2
HaCaT = assay: Cytotoxicity against human HaCaT cells assessed as reduction in cell viability measured upto 64 ug/ml incubated for 2 hrs by MTS assay; format: toxicity, cell-based; details: dose < 64 µg/ml
Method in brief: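 Human keratinocytes exposed to compound at 16, 32, 64 and 128 μg/mL in sextuplicate for 2 hours at 37 °C with 5% CO2. DMSO served as the baseline control. MTS reagent added, then 3 h further incubation, and absorbance read at OD490.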

Mus musculus = assay: Acceleration of wound healing in methicillin-resistant Staphylococcus aureus USA300 infected in Balb/c mouse model assessed as reduction in pro-inflammatory cytokines level in skin wounds administered topically twice daily 2 days post infection and measured after 5 days post compound treatment; format: functional, organism-based; details: time 5.0 day
Method in brief: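 Mice had two 6-mm dorsal excisional wounds, each infected with 20 μL of 4.2×10^9 CFU/mL MRSA USA300 and covered with Tegaderm. Treatment began 2 days after infection (n=5 per group): 2% compound in petroleum jelly applied topically twice daily for 5 days. Right-wound homogenates in PBS were centrifuged, supernatants pooled per group, and protein normalised by BCA. Cytokines were measured by mouse cytokine array (pg/mL).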

Staphylococcus aureus [6] = assay: Downregulation of copper-translocating P-type ATPase protein expression in Staphylococcus aureus measured after 2 hrs by LC-MS/MS analysis; format: functional; method in brief: as §2
Staphylococcus aureus [7] = assay: Downregulation of peptide ABC transporter permease protein expression in Staphylococcus aureus measured after 2 hrs by LC-MS/MS analysis; format: functional; method in brief: as §1
Staphylococcus aureus [8] = assay: Downregulation of CDP-diacylglycerol-glycerol-3-phosphate-3-phosphatidyltransferase protein expression in Staphylococcus aureus measured after 2 hrs by LC-MS/MS analysis; format: functional; method in brief: as §2
Staphylococcus aureus [9] = assay: Downregulation of type VII secretion protein EsaB protein expression in Staphylococcus aureus measured after 2 hrs by LC-MS/MS analysis; format: functional; method in brief: as §1
Staphylococcus aureus [10] = assay: Downregulation of glutamyl endopeptidase protein expression in Staphylococcus aureus measured after 2 hrs by LC-MS/MS analysis; format: functional; method in brief: as §2
Staphylococcus aureus [11] = assay: Downregulation of sodium ABC transporter ATP-binding protein expression in Staphylococcus aureus measured after 2 hrs by LC-MS/MS analysis; format: functional; method in brief: as §1
Staphylococcus aureus [12] = assay: Upregulation of ribonuclease HIII expression in Staphylococcus aureus measured after 2 hrs by LC-MS/MS analysis; format: functional; method in brief: as §1
Staphylococcus aureus [13] = assay: Upregulation of peptidase M23 protein expression in Staphylococcus aureus assessed as log2 of fold change in protein level measured after 2 hrs by LC-MS/MS analysis relative to control; format: functional; method in brief: as §1
Staphylococcus aureus [14] = assay: Downregulation of EsaA protein expression in Staphylococcus aureus assessed as log2 of fold change in protein level measured after 2 hrs by LC-MS/MS analysis relative to control; format: functional; method in brief: as §2
Staphylococcus aureus [15] = assay: Upregulation of Bsh protein expression in Staphylococcus aureus assessed as log2 of fold change in protein level measured after 2 hrs by LC-MS/MS analysis relative to control; format: functional; method in brief: as §1
Staphylococcus aureus [16] = assay: Upregulation of GpmA protein expression in Staphylococcus aureus assessed as log2 of fold change in protein level measured after 2 hrs by LC-MS/MS analysis relative to control; format: functional; method in brief: as §1
Staphylococcus aureus [17] = assay: Upregulation of 23S rRNA (pseudouridine(1915)-N(3))-methyltransferase RImH expression in Staphylococcus aureus measured after 2 hrs by LC-MS/MS analysis; format: functional; method in brief: as §1
Staphylococcus aureus [18] = assay: Downregulation of MAP domain-containing protein expression in Staphylococcus aureus measured after 2 hrs by LC-MS/MS analysis; format: functional; method in brief: as §2
Staphylococcus aureus [19] = assay: Downregulation of signal peptidase II protein expression in Staphylococcus aureus measured after 2 hrs by LC-MS/MS analysis; format: functional; method in brief: as §1
Staphylococcus aureus [20] = assay: Upregulation of acyl phosphatase expression in Staphylococcus aureus measured after 2 hrs by LC-MS/MS analysis; format: functional; method in brief: as §1
Staphylococcus aureus [21] = assay: Upregulation of 30S ribosomal protein S20 expression in Staphylococcus aureus measured after 2 hrs by LC-MS/MS analysis; format: functional; method in brief: as §1
Streptococcus pyogenes = assay: Antibacterial activity against Streptococcus pyogenes MGAS 9882 assessed as inhibition of bacterial growth incubated for 18 to 20 hrs by broth microdilution method; format: functional; details: time 18-20 hrs
Method in brief: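 Broth microdilution with a 0.5 McFarland inoculum diluted in tryptic soy broth to about 5 × 10^5 CFU/mL. Serial compound dilutions incubated aerobically at 37° C for 18–20 hours. MIC read visually as the lowest concentration with no growth.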

Staphylococcus aureus [22] = assay: Upregulation of glycine cleavage system protein H expression in Staphylococcus aureus measured after 2 hrs by LC-MS/MS analysis; format: functional; method in brief: as §1
Staphylococcus aureus [23] = assay: Antibacterial activity against vancomycin-resistant Staphylococcus aureus 9 assessed as inhibition of bacterial growth incubated for 18 to 20 hrs by broth microdilution method; format: functional; details: time 18-20 hrs
Method in brief: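 Broth microdilution per CLSI. Inoculum was set to 0.5 McFarland and diluted in CAMHB to about 5×10^5 CFU/mL. Serial dilutions of agent were incubated aerobically at 37 °C for 18–20 h. MIC was read visually as the lowest concentration with complete growth inhibition.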

Staphylococcus aureus [24] = assay: Downregulation of site-specific integrase protein expression in Staphylococcus aureus measured after 2 hrs by LC-MS/MS analysis; format: functional; method in brief: as §1
Staphylococcus aureus [25] = assay: Upregulation of haptoglobin-binding heme uptake protein HarA expression in Staphylococcus aureus measured after 2 hrs by LC-MS/MS analysis; format: functional; method in brief: as §1
Staphylococcus aureus [26] = assay: Downregulation of molybdenum ABC transporter ATP-binding protein expression in Staphylococcus aureus measured after 2 hrs by LC-MS/MS analysis; format: functional; method in brief: as §1

What does the source list for `CC1CC(C)CN(S(=O)(=O)c2ccc(C(=O)Nc3nnc(-c4ccc(C(F)(F)F)cc4)o3)cc2)C1` (centres undefined)?
MIC (Staphylococcus aureus [1]): 0.25 µg/mL (≈ 0.492 µM); Activity (Staphylococcus aureus [2]): Active; log2FC (Staphylococcus aureus [3]): -2; Activity (Staphylococcus aureus [4]): Active; log2FC (Staphylococcus aureus [5]): -3.3; Activity (HaCaT): Non-Toxic; Activity (Mus musculus): Active; Activity (Staphylococcus aureus [6]): Active; Activity (Staphylococcus aureus [7]): Active; Activity (Staphylococcus aureus [8]): Active; Activity (Staphylococcus aureus [9]): Active; Activity (Staphylococcus aureus [10]): Active; Activity (Staphylococcus aureus [11]): Active; Activity (Staphylococcus aureus [12]): Active; log2FC (Staphylococcus aureus [13]): 2; log2FC (Staphylococcus aureus [14]): -2; log2FC (Staphylococcus aureus [15]): 3.6; log2FC (Staphylococcus aureus [16]): 2.2; Activity (Staphylococcus aureus [17]): Active; Activity (Staphylococcus aureus [18]): Active; Activity (Staphylococcus aureus [19]): Active; Activity (Staphylococcus aureus [20]): Active; Activity (Staphylococcus aureus [21]): Active; MIC (Streptococcus pyogenes): 0.06 µg/mL (≈ 0.118 µM); Activity (Staphylococcus aureus [22]): Active; MIC (Staphylococcus aureus [23]): 0.25 µg/mL (≈ 0.492 µM); Activity (Staphylococcus aureus [24]): Active; Activity (Staphylococcus aureus [25]): Active; Activity (Staphylococcus aureus [26]): Active
